Test results as given in ChEMBL document CHEMBL1129531, “2-substituted piperazines as constrained amino acids. Application to the synthesis of potent, non carboxylic acid inhibitors of farnesyltransferase” (J Med Chem, 1996).
≈ marks a conversion by molar mass, not a printed value.

Legend:
[1] = biological target: Protein farnesyltransferase (Homo sapiens, UniProt P49354+P49356); assay: Inhibition of [3H]FPP incorporation into Ha-Ras by Farnesyltransferase; format: protein-complex assay
Method in brief: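 Recombinant human Ha-Ras protein as acceptor, with [³H]FPP as farnesyl donor. Read-out is FTase-catalyzed radiolabel incorporation into Ha-Ras. IC50 is the concentration giving 50% inhibition, reported ±SEM with the number of determinations given.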

[2] = Inhibition of human Geranylgeranyl transferase type I
Method in brief: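 Recombinant human GGTase I. IC50 reported ±SEM with the number of determinations given.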

[3] = Inhibition of anchorage-independent growth of ras-transformed cells in soft agar; format: functional
Method in brief: (§1)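 RAT1 cells transformed with v-ras or v-raf were grown in soft agar with compound. MIC is the minimum concentration reducing the size and number of colonies relative to vehicle-treated control. A v-mos-transformed cell line served as control, tested up to 2.5 µM.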

[4] = biological target: Protein farnesyltransferase (Rattus norvegicus, UniProt Q02293+Q04631); assay: Inhibition of post-traslational processing of Ras protein in RAT1 cell line; format: functional, cell-based
Method in brief: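 RAT1 cells transformed with viral Ha-ras were incubated with compound for 24 h, then lysed. Ras was immunoprecipitated and resolved by denaturing gel electrophoresis to detect inhibition of post-translational processing (farnesylation). IC50 derived.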

Rat1 = assay: Highest nontoxic concentration in RAT1 cells; format: functional
Method in brief: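 Cultured RAT1 cells; viability assessed by viable staining with MTT. Value is the highest nontoxic concentration, i.e. the concentration compatible with ≥90% cell survival.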

[5] = Inhibition of anchorage-independent growth of raf-transformed cells in soft agar; format: functional; method in brief: as §1
[6] = biological target: Geranylgeranyl transferase type I (Bos taurus, UniProt P29702+Q5EAD5); assay: Inhibition of bovine Geranylgeranyl transferase type I; format: protein-complex assay
Method in brief: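 Type-I GGTase from bovine source. IC50 reported ±SEM with the number of determinations given.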

| Structure (SMILES) | IC50 [1] [nM] | IC50 [2] [nM] | MIC [3] [µM] | IC50 [4] [nM] | MIC [5] [µM] | IC50 [6] [nM] | CTE (Rat1) [µM] |
| --- | --- | --- | --- | --- | --- | --- | --- |
| CCCC[C@H]1CN(C(=O)c2cccc(C)c2C)CCN1C[C@@H](N)CS | 5 |  |  |  |  | 360 |  |
| COCC[C@H]1CN(C(=O)c2cccc3ccccc23)CCN1C[C@@H](N)CS | 3 |  | 10 (≈ 3.88 µg/mL) | 500 | > 50 | 10000 | >100 |
| CC[C@H]1CN(C(=O)c2cccc(C)c2C)CCN1C[C@@H](N)CS | 68 |  |  |  |  |  |  |
| Cc1cccc(C(=O)N2CCN(C[C@@H](N)CS)CC2)c1C | 160 |  |  |  |  | 2800 |  |

More lines, in order of falling IC50 [1], values ahead:

| IC50 [1] [nM] | IC50 [2] [nM] | MIC [3] [µM] | IC50 [4] [nM] | MIC [5] [µM] | IC50 [6] [nM] | Structure (SMILES) | CTE (Rat1) [µM] |
| --- | --- | --- | --- | --- | --- | --- | --- |
| 24 |  |  |  |  |  | CCCC[C@H]1CN(C(=O)c2ccccc2)CCN1C[C@@H](N)CS |  |
| 1 | 3900 | 2.5 (≈ 1.03 µg/mL) | 500 |  |  | N[C@@H](CS)CN1CCN(C(=O)c2cccc3ccccc23)C[C@@H]1CCOC1CC1 | 25 |
| 1 |  | 10 (≈ 3.86 µg/mL) | 500 | > 10 | 160 | CCCC[C@H]1CN(C(=O)c2cccc3ccccc23)CCN1C[C@@H](N)CS | 10 |
